Measurements taken from ChEMBL document CHEMBL2380244, “Optimized chemical probes for REV-ERBα” (J Med Chem, 2013).
pEC50, pIC50: −log10 of the molar value. The source made the active and inactive calls. The rule behind the calls is not given here.

Experiments:
[1] = target: T1, Nuclear receptor subfamily 1 group D member 1 (Homo sapiens) (UniProt P20393); test: Agonist activity at REV-ERBalpha in human U2OS cells assessed as delay of peak of second cycle at 20 uM by luciferase reporter gene assay relative to DMSO-treated control; type: cell-based
T1 sequence (whole entry): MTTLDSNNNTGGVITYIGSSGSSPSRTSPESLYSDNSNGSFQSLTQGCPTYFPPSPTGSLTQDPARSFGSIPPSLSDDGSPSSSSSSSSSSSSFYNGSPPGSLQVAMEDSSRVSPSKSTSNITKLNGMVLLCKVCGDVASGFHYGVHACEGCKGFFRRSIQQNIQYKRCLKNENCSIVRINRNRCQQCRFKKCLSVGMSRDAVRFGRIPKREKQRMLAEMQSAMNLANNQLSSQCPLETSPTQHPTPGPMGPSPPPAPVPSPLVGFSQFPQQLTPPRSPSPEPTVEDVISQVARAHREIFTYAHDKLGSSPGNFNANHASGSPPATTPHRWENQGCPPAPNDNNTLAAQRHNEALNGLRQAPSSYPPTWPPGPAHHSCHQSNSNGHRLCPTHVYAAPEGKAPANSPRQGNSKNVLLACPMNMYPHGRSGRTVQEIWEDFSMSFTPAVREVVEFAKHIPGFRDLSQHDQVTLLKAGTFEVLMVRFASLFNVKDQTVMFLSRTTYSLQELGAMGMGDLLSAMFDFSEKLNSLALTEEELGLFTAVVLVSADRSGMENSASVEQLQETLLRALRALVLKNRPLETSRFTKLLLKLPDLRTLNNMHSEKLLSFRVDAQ
In short: (§1)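 U2OS cells stably carrying a mouse Bmal1-promoter luciferase reporter (hygromycin-selected clone) seeded at confluence in 384-well format. Rhythms synchronized by media change and checked over 48 h. Compound added, then bioluminescence recorded in real time every 20 min for 72 h in a temperature-controlled luminometer. Cells then washed and recovery oscillations in full growth medium monitored as a toxicity counter-screen.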

[2] = target: T1, Nuclear receptor subfamily 1 group D member 1 (Homo sapiens); test: Agonist activity at REV-ERBalpha in human U2OS cells assessed as suppression of BMAL1 expression at 20 uM after 40 hrs by luciferase reporter gene assay relative to DMSO-treated control; type: cell-based; in short: as §1
Homo sapiens = species: Homo sapiens; test: Selectivity ratio of IC50 for LXRalpha (unknown origin) to EC50 for biotinylated REV-ERBalpha (unknown origin)
[3] = target: T2, Oxysterols receptor LXR-alpha (Homo sapiens, UniProt Q13133); test: Binding affinity to LXRalpha (unknown origin) by radioligand displacement assay
T2 sequence (Q13133 whole entry): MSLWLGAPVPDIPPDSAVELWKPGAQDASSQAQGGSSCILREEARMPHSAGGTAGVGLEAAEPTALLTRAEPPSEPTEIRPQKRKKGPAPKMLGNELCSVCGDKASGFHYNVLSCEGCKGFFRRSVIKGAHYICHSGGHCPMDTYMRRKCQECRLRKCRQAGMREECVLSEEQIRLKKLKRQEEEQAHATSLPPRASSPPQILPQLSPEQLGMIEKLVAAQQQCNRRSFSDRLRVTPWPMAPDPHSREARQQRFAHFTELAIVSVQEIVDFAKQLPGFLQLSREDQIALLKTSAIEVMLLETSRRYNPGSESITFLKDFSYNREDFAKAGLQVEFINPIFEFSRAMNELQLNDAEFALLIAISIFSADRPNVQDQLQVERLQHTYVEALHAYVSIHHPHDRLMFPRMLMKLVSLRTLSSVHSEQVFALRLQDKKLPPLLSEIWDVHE

[4] = target: T3, Nuclear receptor subfamily 1 group D member 1 (Homo sapiens, UniProt P20393); test: Agonist activity at biotinylated REV-ERBalpha (unknown origin) assessed as increase in biotinylated NCOR peptide recruitment after 1 hr by FRET assay
T3 sequence (P20393 whole entry): T1 sequence (whole entry)
In short: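 TR-FRET: 20 nM biotinylated REV-ERBα pre-complexed with 10 nM APC-streptavidin, excess biotin added, then mixed with 20 nM biotinylated NCOR1 on 10 nM Eu-streptavidin. MOPS pH 7.5 buffer with NaF, CHAPS, BSA and 10 mM DTT. Added to compound (serial DMSO dilutions of 10 mM stocks), 1 h at RT, Eu/APC read. Data normalized to basal and minimal HTRF, fitted to a 4-parameter logistic.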

[5] = target: T4, Oxysterols receptor LXR-alpha (Homo sapiens) (UniProt Q13133); test: Agonist activity at LXRalpha in human THP1 cells assessed as upregulation of LPS-stimulated ABCA1 mRNA expression at 10 uM after 6 hrs by RT-qPCR analysis; type: cell-based; conditions: THP-1
T4 sequence (whole entry): T2 sequence (Q13133 whole entry)
In short: (§2)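 THP-1 cells sub-cultured in RPMI1640 with 10% FBS, stimulated with LPS 10 μg/mL in presence of DMSO or compound at 10 μM. Transcript read-out by RT-qPCR, normalized to TATA box binding protein.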

[6] = target: T1, Nuclear receptor subfamily 1 group D member 1 (Homo sapiens); test: Agonist activity at REV-ERBalpha in human THP1 cells assessed as downregulation of LPS-stimulated IL-6 mRNA expression at 10 uM after 6 hrs by RT-qPCR analysis; type: cell-based; conditions: THP-1; in short: as §2
[7] = target: T1, Nuclear receptor subfamily 1 group D member 1 (Homo sapiens); test: Agonist activity at biotinylated REV-ERBalpha (unknown origin) assessed as biotinylated PGC1-beta peptide recruitment after 20 mins by Greiner assay
In short: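 Biotinylated peptides (final 20 nM) with Eu-W1024 streptavidin (final 20 nM), 20 min RT. Biotinylated REV-ERBα (20 nM) with APC-streptavidin (10 nM), 20 min RT, then 20-fold excess biotin, 15 min RT. Receptor solution added to peptide plates, Eu/APC TR-FRET read. Four wells per peptide averaged, with standard deviation.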

THP-1 = test: Cytotoxicity against human THP1 cells assessed as cell viability measured ATP level at 10 uM after 6 hrs by celltiter-glo assay; type: cell-based; conditions: thp-1, 6 h
In short: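 THP-1 cells incubated six hours with compound. CellTiter-Glo added for 15 min, then luminescence read.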

[8] = target: T4, Oxysterols receptor LXR-alpha (Homo sapiens); test: Agonist activity at LXRalpha in human THP1 cells assessed as effect on LPS-stimulated ABCA1 mRNA expression at 1 uM after 6 hrs by RT-qPCR analysis; type: cell-based; conditions: THP-1
In short: (§3)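 THP-1 cells (RPMI1640 + 10% FBS, kept at 3×10^5–8×10^5 cells/mL) stimulated with LPS 10 mcg/mL with DMSO or compound at 1 μM, in triplicate. After six hours the cells were lysed and transcripts quantified by RT-qPCR against TATA box binding protein as housekeeping gene. Groups compared by one-way ANOVA with post-hoc Dunnett's.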

[9] = target: T1, Nuclear receptor subfamily 1 group D member 1 (Homo sapiens); test: Agonist activity at REV-ERBalpha in human THP1 cells assessed as downregulation of LPS-stimulated IL-6 mRNA expression at 1 uM after 6 hrs by RT-qPCR analysis; type: cell-based; conditions: THP-1; in short: as §3
[10] = target: T1, Nuclear receptor subfamily 1 group D member 1 (Homo sapiens); test: Agonist activity at REV-ERBalpha in human U2OS cells assessed as suppression of BMAL1 oscillation measured for 72 hrs by luciferase reporter gene assay; type: cell-based; in short: as §1

| Structure (SMILES) | TIME [1] [h] | Activity [2] [%] | Ratio IC50/EC50 (Homo sapiens) | pIC50 [3] | pEC50 [4] | Activity [5] | Activity [6] | Activity [7] | Activity (THP-1) | Activity [8] | Activity [9] | Activity [10] |
| --- | --- | --- | --- | --- | --- | --- | --- | --- | --- | --- | --- | --- |
| Cc1ccc(CN(Cc2cccnc2)Cc2ccc([N+](=O)[O-])s2)cc1 | 0 | 23 | 250 | 4.40 | 6.80 |  |  |  |  |  |  |  |
| N#Cc1ccc(CN(Cc2cccnc2)Cc2cc(F)ccc2F)s1 | 0 | 27 | 10 | 5.20 | 6.20 |  |  |  |  |  |  |  |
| COc1cccc(CN(Cc2cccnc2)Cc2ccc([N+](=O)[O-])s2)c1 | 0.5 | 42 | 25 | 5.00 | 6.40 |  |  |  |  |  |  |  |
| CC(C)(C)OC(=O)CN(Cc1ccc(Cl)cc1)Cc1ccc([N+](=O)[O-])s1 [GSK-4112] | 0 | 6 | 10 | 5.30 | 6.30 | Active | Active | Dose-dependent effect |  |  |  |  |
| CC(C)CCN(Cc1ccc(Cl)cc1)Cc1ccc([N+](=O)[O-])s1 | 0 | 21 | 100 | 4.80 | 6.80 |  |  |  |  |  |  |  |
| Clc1ccc(CN(Cc2cccnc2)Cc2ncc[nH]2)cc1 |  |  |  | < 4.00 | < 4.30 |  |  |  |  |  |  |  |
| O=[N+]([O-])c1ccc(CN(Cc2ccc(Cl)cc2)Cc2cccnc2)s1 |  |  | 79 | 4.89 | 6.80 |  |  |  |  |  |  |  |
| CCCCCNC(=O)N1CCC(CN(Cc2ccc(Cl)cc2)Cc2ccc([N+](=O)[O-])s2)C1 (stereo unspecified) [SR9011] | 1.3 | 20 |  |  | < 4.30 |  |  | Dose-dependent effect |  |  |  |  |
| Clc1ccc(CN(Cc2cccnc2)Cc2nccs2)cc1 |  |  |  | 4.30 | < 4.30 |  |  |  |  |  |  |  |
| Cc1cccc(CN(Cc2cccnc2)Cc2ccc([N+](=O)[O-])s2)c1 | 0.8 | 41 | 130 | 4.60 | 6.70 |  |  |  |  |  |  |  |
| Clc1ccc(CN(Cc2cccnc2)Cc2sccc2-n2cccc2)cc1 | 0 | 30 | 63 | 4.40 | 6.20 |  |  |  |  |  |  |  |
| N#Cc1ccc(CN(Cc2ccc(F)cc2)Cc2cccnc2)s1 |  |  |  |  | 6.70 |  |  |  |  |  |  |  |
| N#Cc1ccc(CN(Cc2cccnc2)Cc2ccccc2F)s1 | 0 | 6 |  | 4.49 | < 4.30 |  |  |  |  |  |  |  |
| O=[N+]([O-])c1ccc(CN(Cc2ccc(F)cc2)Cc2cccnc2)s1 | 0 | 14 | 250 | 4.40 | 6.80 |  |  |  | Non-toxic | inactive | Active |  |
| Cc1cc(Cl)ccc1CN(Cc1ccc(Cl)cc1)Cc1ccc([N+](=O)[O-])s1 | 0 | 21 | 1260 | 4.20 | 7.30 |  |  |  | Non-toxic | inactive | Active | Dose-dependent effect |
| Clc1ccc(CN(Cc2cccnc2)Cc2cc3ccccc3s2)cc1 | 0 | 24 | 100 | 4.40 | 6.40 |  |  |  |  |  |  |  |
| N#Cc1ccc(CN(Cc2ccc(Cl)cc2)Cc2cccnc2)s1 | 0 | 23 |  | 4.70 | 6.70 |  |  |  | Non-toxic | inactive | Active |  |
| N#Cc1ccc(CN(Cc2cccnc2)Cc2ccc(F)c(F)c2)s1 | 0 | 37 | 79 | 4.80 | 6.70 |  |  |  | Non-toxic | inactive | Active |  |
| O=[N+]([O-])c1ccc(CN(Cc2ccccc2)Cc2ccc(Cl)cc2)s1 |  |  | > 1000 | < 4.00 | 7.00 |  |  |  |  |  |  |  |
| Cc1sc(CN(Cc2ccc(Cl)cc2)Cc2cccnc2)cc1Br | 0 | 16 | 130 | 4.49 | 6.60 |  |  |  |  |  |  |  |
| O=[N+]([O-])c1ccc(CN(Cc2cccnc2)Cc2cccc(C(F)(F)F)c2)s1 |  |  | 40 | 4.80 | 6.40 |  |  |  |  |  |  |  |
| COc1ccc(CN(Cc2cccnc2)Cc2ccc([N+](=O)[O-])s2)cc1 |  |  | 160 | 4.49 | 6.70 |  |  |  |  |  |  |  |
| O=[N+]([O-])c1ccc(CN(Cc2ccc(Cl)cc2)Cc2ccccc2F)s1 | 0 | 38 | 320 | 4.70 | 7.20 |  |  |  |  |  |  |  |
| COc1ccc(CN(Cc2cccnc2)Cc2ccc(C#N)s2)cc1 |  |  | > 160 | < 4.00 | 6.20 |  |  |  |  |  |  |  |
| Cc1ccccc1CN(Cc1cccnc1)Cc1ccc([N+](=O)[O-])s1 | 0 | 37 | 160 | 4.49 | 6.70 |  |  |  |  |  |  |  |
| CCOC(=O)N1CCC(CN(Cc2ccc(Cl)cc2)Cc2ccc([N+](=O)[O-])s2)C1 (stereo unspecified) | 1.3 | 14 |  |  |  |  |  | Dose-dependent effect |  |  |  |  |
